Type in all cases: functional
In experiment [1] the test system is Rattus norvegicus. Put plainly: The compound was evaluated in vivo for their ability to inhibit formalin induced flinching in rats by subcutaneous administration. The method in brief:
(§1)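 Rat formalin-induced flinching with subcutaneous dosing, starting at 10 or 30 mg/kg. Read-out is % inhibition of flinching at the dose given, or an A50 in mg/kg from titration.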

Experiment [2] concerns Rattus norvegicus. The experiment is described as follows: The compound was evaluated in vivo for sedation in rats by subcutaneous administration using Rotarod assay. The following applies: sc. Summed up: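 Sedation, taken as a centrally mediated side effect, scored by rotarod performance in rats after subcutaneous dosing. Read-out is the ED50 in mg/kg.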
Background: In the rotarod test animals must keep their balance on a rotating rod.

Experiment [3] relates to Rattus norvegicus. Put plainly: The compound was evaluated in vivo for its ability to inhibit formalin induced flinching in rats by intrapaw administration. The method in brief:
(§2)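 Rat formalin-induced flinching with intrapaw dosing. Read-out is % inhibition of flinching at the stated dose. Agents reaching ≥80% antagonism at 300 µg were titrated to an A50 in µg.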

In experiment [4] the test system is Rattus norvegicus. Put plainly: The compound was evaluated in vivo for antagonism of formalin induced flinching in rats at 300 (microg) by intrapaw administration. The method in brief: as §2
Experiment [5] has as its system Rattus norvegicus. Put plainly: The compound was evaluated in vivo for antagonism of formalin induced flinching in rats at 1000 (microg) by intrapaw administration. The method in brief: as §2
Experiment [6] has as its system Rattus norvegicus. Put plainly: The compound was evaluated in vivo for antagonism of formalin induced financing in rats at 30 […] by subcutaneous administration. The method in brief: as §1
Experiment [7] deals with Rattus norvegicus. Put plainly: The compound was evaluated in vivo for antagonism of formalin induced […] in rats at 10 […] by subcutaneous administration. Summed up: as §1
Experiment [8] concerns Rattus norvegicus. The experiment is described as follows: The compound was evaluated in vivo for percent decrease of sedation in rats at 3 mg/kg by subcutaneous administration using Rotarod assay.

Each structure is given as a SMILES string.

Broadly, the ED50 is the dose at which the effect has come halfway, by size or by number of responders. A high value points to weaker potency. Turning to `CN(C(=O)Cc1cccc(C(F)(F)F)c1)[C@H](CN1CCCC1)c1ccccc1`, the A50 in the experiment on Rattus norvegicus [1] was 0.02 mg/kg. Besides, the ED50 in the experiment with Rattus norvegicus [2] is 0.18 mg/kg.

Regarding `CN(C(=O)Cc1ccccc1N)[C@H](CN1CCCC1)c1ccccc1`, the A50 in the experiment on Rattus norvegicus [3] amounted to 65 µg; in the experiment with Rattus norvegicus [1], 1.5 mg/kg. In addition, in the experiment on Rattus norvegicus [2], the ED50 was determined as 8.9 mg/kg.

As to `CN(C(=O)Cc1ccc(Cl)c(Cl)c1N(S(C)(=O)=O)S(C)(=O)=O)[C@H](CN1CCCC1)c1ccccc1`, the A50 in the experiment on Rattus norvegicus [3] was determined as 28 µg.

In turn, `CN(C(=O)Cc1cccc([N+](=O)[O-])c1)[C@H](CN1CCCC1)c1ccccc1` had an Antagonism in the experiment on Rattus norvegicus [4] of 95%.

For `CN(C(=O)Cc1ccc(N(S(C)(=O)=O)S(C)(=O)=O)cc1)[C@H](CN1CCCC1)c1ccccc1`, the Antagonism with Rattus norvegicus [5] was determined as 95%; with Rattus norvegicus [6], 30%.

Take `CN(C(=O)Cc1ccccc1N(S(C)(=O)=O)S(C)(=O)=O)[C@H](CN1CCCC1)c1ccccc1`: the A50 with Rattus norvegicus [3] is 17 µg. In the experiment with Rattus norvegicus [6], this compound returned an Antagonism of 21%.

Consider `CN(C(=O)Cc1cccc(N(S(C)(=O)=O)S(C)(=O)=O)c1)[C@H](CN1CCCC1)c1ccccc1`, for which the figures for the Antagonism in the experiment on Rattus norvegicus [4] and in the experiment with Rattus norvegicus [7] were 91% and 15%, respectively.

In the case of `CN(C(=O)Cc1ccc(C(F)(F)F)cc1)[C@H](CN1CCCC1)c1ccccc1`, the values for the A50 with Rattus norvegicus [3] and in the experiment on Rattus norvegicus [1] were 0.82 µg and 0.009 mg/kg, respectively. Moreover, in the experiment with Rattus norvegicus [2], the ED50 is 0.12 mg/kg.

For `CN(C(=O)Cc1ccc(Cl)c(Cl)c1N)[C@H](CN1CCCC1)c1ccccc1`, the A50 in the experiment with Rattus norvegicus [3] amounted to 7 µg.

Turning to `CN(C(=O)Cc1ccccc1[N+](=O)[O-])[C@H](CN1CCCC1)c1ccccc1`, in the experiment with Rattus norvegicus [3], the A50 was 29 µg.

Consider `CN(C(=O)Cc1ccccc1C(F)(F)F)[C@H](CN1CCCC1)c1ccccc1`, for which the Decrease in the experiment on Rattus norvegicus [8] was found to be 71%. In the experiment on Rattus norvegicus [1], this compound came in with an A50 of 0.54 mg/kg.

In the experiment on Rattus norvegicus [4], `CN(C(=O)Cc1cccc(N)c1)[C@H](CN1CCCC1)c1ccccc1` gave an Antagonism of 58%.

Consider `CN(C(=O)Cc1ccc(N)cc1)[C@H](CN1CCCC1)c1ccccc1`, for which, in the experiment on Rattus norvegicus [4], the Antagonism amounted to 52%.

On to `CN(C(=O)Cc1ccc(Cl)c(Cl)c1[N+](=O)[O-])[C@H](CN1CCCC1)c1ccccc1`, for which the values for the A50 in the experiment with Rattus norvegicus [3] and in the experiment with Rattus norvegicus [1] were 5.3 µg and 0.24 mg/kg, respectively. In the experiment with Rattus norvegicus [2], this compound had an ED50 of 0.97 mg/kg.

Regarding `CN(C(=O)Cc1ccc(Cl)c(Cl)c1)[C@H](CN1CCCC1)c1ccccc1` [ICI-199,441], the results for the A50 in the experiment on Rattus norvegicus [3] and in the experiment on Rattus norvegicus [1] were 0.74 µg and 0.05 mg/kg, respectively. Besides, the ED50 in the experiment with Rattus norvegicus [2] turned out to be 0.14 mg/kg.

The record behind these values is ChEMBL document CHEMBL1132816, “Arylacetamides as peripherally restricted kappa opioid receptor agonists” (Bioorg Med Chem Lett, 2000).
